Entries after “also recorded” stand apart in the source; their conditions may differ.
How the values were obtained:
NADPH oxidase = type: cell-based, rat; settings: VSMC membrane fractions, lucigenin, RLU, n=5–15; for TNF-α-primed NADPH oxidase activity, effect of inhibitor: TNF-α pre-treatment
In short: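 Cultured rat (A7r5) aortic VSMCs were pretreated with the test compound (a PKC inhibitor) or with the flavoenzyme inhibitor DPI, then stimulated with TNF-α. NADPH oxidase activity was measured by lucigenin-enhanced chemiluminescence and reported as relative light units. n=5–15.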

[1] = biological target: NoxA1 activation domain (AD); assay: ITC binding of NoxA1 AD peptide with Nox1 peptides; settings: for Kd: read-out: Kd (affinity) for NoxA1 AD, n=3 independent experiments
[2] = circular dichroism of peptides; type: physicochemical; settings: negative dip below 200 nm, near-zero shoulders at longer wavelengths
Nox1 [3] = assay: Nox1 phosphorylation in VSMCs, IP anti-p22phox / Western blot anti-STY; type: cell-based, rat; settings: for Nox1 phosphorylation on agonist treatment (other agonists): VSMC, Online Figure III, timing may be agonist dependent
In short: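 A7r5 rat aortic VSMCs in culture were stimulated with TNF-α, with or without PKC inhibitor pretreatment. Nox1 phosphorylation was detected by Western blotting with an anti-phospho-Ser/Thr/Tyr (anti-STY) antibody. n=3.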

Nox1 [4] = assay: ROS production by CM-H2DCF fluorescence in VSMCs; type: cell-based, murine
In short: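 Cultured aortic VSMCs from C57Bl6/J (WT) and Nox1-/y mice were pretreated with the test compound (a PKC inhibitor), then stimulated with TNF-α. ROS were imaged by CM-H2DCF fluorescence, with nuclei counterstained with ToPro3.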

VSMCs = assay: VSMC migration to TNF-α; type: cell-based, murine
In short: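 Aortic VSMCs from WT C57Bl6/J and Nox1-/y mice were pretreated with the test compound (a PKC inhibitor), and their migration to TNF-α was counted. n=5–15.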

human recombinant PKC-βI [5] = assay: ITC in vitro kinase reaction of recombinant PKC-βI with Nox1 peptide; type: biochemical; settings: slow return to baseline after heat of dilution
human recombinant PKC-βI [6] = assay: dot blot; type: biochemical; settings: anti-p-STY; total peptide by Ponceau staining
In short: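 Input and product of the in vitro PKC-βI kinase reaction on the Nox1 T429 peptide were dot-blotted and probed with anti-p-STY. Total peptide was measured by Ponceau staining. Signal was quantified as the ratio of p-STY to total peptide. A phosphorylated T429 peptide was included.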

Nox1 [7] = assay: superoxide in intact CosPhox cells with p47phox and NoxA1; type: cell-based; settings: TNF-α (10 ng/ml), PDGF-BB (10 ng/ml), AngII (10^-7 M), PMA (10^-6 M), RLU/sec, n=4
In short: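 Cos7 cells stably expressing p22phox (CosPhox) were transfected with p47phox, NoxA1, and either wild-type or T429A Nox1. Superoxide was read as luminescence (RLU/sec) in intact cells immediately after agonist addition. The unstimulated signal was subtracted from the agonist signal, and values were normalized to cell number.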

NoxA1 = NoxA1 membrane recruitment in CosPhox cells; type: cell-based; settings: n=4
In short: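 CosPhox cells (Cos7 stably expressing p22phox, p47phox and p67phox) expressed p22phox, NoxA1, and either WT or T429A Nox1. After TNF-α treatment, membrane fractions were isolated and immunoblotted for NoxA1. Whole-cell lysates taken before membrane isolation were probed for GAPDH. n=4 independent experiments.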

p47^phox = assay: p47phox membrane recruitment; type: cell-based; settings: WT versus T429A Nox1; Online Figure VIII
[8] = biological target: T1, phosphorylated Nox1 peptide (peptide containing phosphorylated Nox1 at T429); assay: ITC
T1 chain: KLKTQKIYF

## c1ccc2c(c1)[I+]c1ccccc1-2 [DPI]
NADPH oxidase
  TNF-α-primed NADPH oxidase activity, effect of inhibitor: completely abolished

## KLKT*QKIYF [pNox1 peptide]
[1]
  Kd: 1.5 ± 0.3 µM
[2]
  secondary structure by circular dichroism: unstructured; also recorded: characteristic random coil signals

## COc1c(C[C@@H](C)OC(=O)Oc2ccc(O)cc2)c2c3c(C[C@@H](C)OC(=O)c4ccccc4)c(OC)c(=O)c4c(O)cc(OC)c(c5c(OC)cc(O)c(c1=O)c52)c43 [CalC, Calphostin C, reference compound]
Nox1 [3]; cultured A7r5 rat aortic VSMCs, TNF-α, n=3
  TNF-α-stimulated Nox1 phosphorylation, effect of pretreatment: inhibited
Nox1 [4]; WT murine VSMCs, TNF-α
  Nox1-dependent ROS production, effect of pretreatment: abrogated
NADPH oxidase
  TNF-α-primed NADPH oxidase activity, effect of inhibitor: completely abolished
VSMCs; WT murine VSMCs, n=5–15
  TNF-α-mediated migration, effect of pretreatment: blocked

## KLKTQKIYF [Nox1 peptide]
[1]
  interaction with NoxA1 (in words): no measurable interaction
  Kd: > 100 µM
Human recombinant PKC-βI [5]
  phosphorylation by PKC-βI (heat of reaction): substrate for PKC-βI
Human recombinant PKC-βI [6]
  phosphorylation by PKC-βI, dot blot: confirms phosphorylation

## angiotensin II (DRVYIHPF; Angiotensin-2; UniProt P01019 25-32, looked up) [AngII, reference compound]
Nox1 [7]
  agonist-stimulated cellular superoxide, T429A Nox1: markedly attenuated
  agonist-stimulated cellular superoxide, WT Nox1: increased

## CCCCCCCCCCCCCC(=O)O[C@@H]1[C@@H](C)[C@@]2(O)[C@@H](C=C(CO)C[C@]3(O)C(=O)C(C)=C[C@@H]23)[C@@H]2C(C)(C)[C@]12OC(C)=O [PMA, phorbol myristate acetate, reference compound]
Nox1 [3]
  Nox1 phosphorylation on agonist treatment (other agonists): phosphorylation of VSMC Nox1 occurs
Nox1 [7]
  agonist-stimulated cellular superoxide, T429A Nox1: does not require phosphorylation of T429
  agonist-stimulated cellular superoxide, WT Nox1: increased

## TNF-α
Nox1 [3]; cultured A7r5 rat aortic VSMCs, n=3
  Nox1 phosphorylation on agonist treatment: increased Nox1 phosphorylation
Nox1 [4]; WT versus Nox1^-/y VSMCs
  ROS production on TNF-α: robust ROS production in WT but not Nox1^-/y VSMCs
NADPH oxidase
  NADPH oxidase activity on TNF-α pre-treatment: primes NADPH oxidase activity
VSMCs; Nox1^-/y VSMCs compared
  VSMC migration to TNF-α: requires Nox1
Nox1 [7]
  agonist-stimulated cellular superoxide, T429A Nox1: markedly attenuated
  agonist-stimulated cellular superoxide, WT Nox1: increased
NoxA1; CosPhox cells with T429A Nox1
  NoxA1 membrane translocation following TNF-α, T429A Nox1: prevented
NoxA1; CosPhox cells with p22phox, p47phox, NoxA1, WT Nox1
  TNF-α-induced NoxA1 membrane recruitment, WT Nox1: recruitment of NoxA1 to the membrane
p47^phox
  p47phox membrane recruitment on TNF-α: WT but not T429A Nox1 caused a recruitment of p47^phox to the membrane

B1: NoxA1 activation domain peptide (peptide)
chain: EPVDFLGKAKVVASAIP
modifications: not checked
[8]
  Kd: 1.5 µM
  stoichiometry N: 0.86

B2: PDGF-BB: platelet-derived growth factor-BB (protein, UniProt P01127 82-190, looked up)
Platelet-derived growth …: SLGSLTIAEPAMIAECKTRTEVFEISRRLIDRTNANFLVWPPCVEVQRCSGCCNNRNVQCRPTQVQLRPVQVRKIEIVRKKPIFKKATVTLEDHLACKCETVAAARPVT
modifications: homodimer BB
Nox1 [3]
  Nox1 phosphorylation on agonist treatment (other agonists): phosphorylation of VSMC Nox1 occurs
Nox1 [7]
  agonist-stimulated cellular superoxide, T429A Nox1: markedly attenuated
  agonist-stimulated cellular superoxide, WT Nox1: increased
